Experimental data published in ChEMBL document CHEMBL1132195, “cycloSal-Pronucleotides of 2',3'-dideoxyadenosine and 2', 3'-dideoxy-2',3'-didehydroadenosine: synthesis and antiviral evaluation of a highly efficient nucleotide delivery system” (J Med Chem, 1999).

How the values were obtained:
[1] = Partition coefficient (logP); format: physicochemical; details: octanol/water
Method in brief: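 Compound dissolved in 1-octanol, shaken with an equal volume of water for 10 min and phases separated by centrifugation. Each phase analysed by RP-HPLC with UV detection at 260 nm. P calculated from the peak areas of the aqueous and organic phases.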

C3H/3T3 [2] = test: (§1) Effect of compound against Moloney murine sarcoma virus (MSV)-induced transformation of C3H/3T3 embryo murine fibroblasts; format: functional, cell-based, Mus musculus
Method in brief: (§2)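 C3H/3T3 mouse embryo fibroblasts seeded at 20 000 cells/mL, incubated 24 h, infected with 80 focus-forming units of MSV for 120 min, then given fresh medium with compound dilutions. Transformation scored microscopically after 6 days; EC50 is the concentration giving 50% inhibition of transformation. MCC is the lowest concentration causing microscopically visible morphological alteration of the fibroblast cultures.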

CCRF-CEM = test: In vitro cytotoxic concentration in CEM cells.; format: functional, Homo sapiens
[3] = system: Human immunodeficiency virus 1; test: In vitro inhibition of HIV-1 replication in human T-lymphocytic cells (CEM).; format: functional, organism-based
Method in brief: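 CEM cells at 4×10^5 cells/mL infected with HIV-1 or HIV-2 (strain ROD, stocks grown in MT-4 cells) at ~100 CCID50 per mL. Infected cells mixed 1:1 with compound dilutions.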

[4] = system: Human immunodeficiency virus 2; test: In vitro inhibition of HIV-2 replication in human T-lymphocytic cells (CEM).; format: functional, organism-based
Method in brief: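 CEM cells at 4×10^5 cells/mL infected with HIV-1 or HIV-2 (strain ROD, stocks grown in MT-4 cells) at ~100 CCID50 per mL. Infected cells mixed 1:1 with compound dilutions. Giant cell formation recorded microscopically after 4-5 days; EC50 is the 50% effective concentration.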

[5] = Selectivity index by CC50 of CEM cells/EC50 of CEM cells against HIV-1; format: functional, CCRF-CEM
[6] = Hydrolysis half life in glycine/HCl buffer at the specified pH of 1.5; format: ADME; details: pH 1.5
Method in brief: (§3)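 Compound diluted from DMSO stock to 0.71 mM final in 24.8 mM buffer at 37 °C, with AZT as internal standard. Buffers: phosphate (Sörensen) pH 7.3; glycine/HCl pH 3.0 or 1.5. Aliquots stopped by freezing and analysed by RP-HPLC at 260 nm. Rate constant taken from the log degradation slope, half-life calculated from it; mean of duplicates.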

[7] = Hydrolysis half life in glycine/HCl buffer at the specified pH of 3.0; format: ADME; details: pH 3; method in brief: as §3
[8] = Hydrolysis half life in phosphate buffer at the specified pH of 7.3; format: ADME; details: pH 7.3; method in brief: as §3
C3H/3T3 [9] = test: Minimal cytotoxic concentration required to cause morphological alteration of C3H/3T3 fibroblast culture cells; format: functional; details: Mus musculus; method in brief: as §2
C3H/3T3 [10] = test: as §1; format: functional, cell-based; details: Mus musculus; method in brief: as §2
C3H/3T3 [11] = test: Minimal cytotoxic concentration in C3H/3T3 cells.; format: functional; details: Mus musculus; method in brief: as §2
[12] = Selectivity by CC50 of CEM cells/EC50 of CEM cells against HIV-1; format: functional, CCRF-CEM

Structure (SMILES) | logP [1] | EC50 (C3H/3T3 [2]; c3h/3t3) [nM] | CC50 (CCRF-CEM) [nM] | EC50 [3] [nM] | EC50 [4] [nM] | SI [5] | logP ([1]; read-out: logP) | half-life [6] [min] | half-life [7] [min] | half-life [8] [h] | EC50 (C3H/3T3 [2]; Mus musculus, C3H/3T3) [nM] | CC50 (CCRF-CEM; Homo sapiens, CCRF-CEM) [nM] | EC50 ([3]; Human immunodeficiency virus 1) [nM] | EC50 ([4]; Human immunodeficiency virus 2) [nM] | MCC (C3H/3T3 [9]) [µM] | EC50 (C3H/3T3 [10]) [nM] | MCC (C3H/3T3 [11]) [µM] | SI [12]
COc1ccc2c(c1)COP(=O)(OC[C@@H]1C=C[C@H](n3cnc4c(N)ncnc43)O1)O2 (stereo in doubt; 10b (f)) | 0.48 | 2830 | 40000 | 43 | 50 | 932 | – | – | – | – | – | – | – | – | – | – | – | –
Cc1cc(C)c2c(c1)COP(=O)(OC[C@@H]1C=C[C@H](n3cnc4c(N)ncnc43)O1)O2 (some centres undefined) | – | – | – | – | – | 494 | 0.95 | 0.6 | 8.4 | 44.7 | 1140 | 25000 | 50 | 55 | > 50 | – | – | –
Cc1cccc2c1OP(=O)(OCC1CCC(n3cnc4c(N)ncnc43)O1)OC2 (centres undefined) | – | – | – | – | – | 585 | 0.88 | 31.8 | 834 | 44.3 | – | 28000 | 47 | 30 | > 50 | 1180 | – | –
Cc1cn([C@H]2C[C@H](N=[N+]=[N-])[C@@H](CO)O2)c(=O)[nH]c1=O [ZIDOVUDINE] | – | – | – | – | – | – | 0.025 | – | – | – | > 100000 | > 100000 | – | 6 | – | – | – | –
Cc1cccc2c1OP(=O)(OC[C@@H]1C=C[C@H](n3cnc4c(N)ncnc43)O1)OC2 (some centres undefined) | – | – | – | – | – | 746 | 0.63 | 0.588 | 9 | 32.3 | 1240 | 49000 | 65 | 190 | > 50 | – | – | –
Nc1ncnc2c1ncn2[C@H]1CC[C@@H](CO)O1 | – | – | – | – | – | – | -0.28 | – | – | – | 40000 | > 250000 | 4300 | 4500 | – | – | > 50 | >57
Nc1ncnc2c1ncn2[C@H]1C=C[C@@H](CO)O1 | – | – | – | – | – | 3 | -0.49 | < 0.6 | 0.6 | – | 35000 | 96000 | 30000 | 50000 | > 50 | – | – | –
Cc1cccc2c1OP(=O)(OCC1CCC(n3cnc4c(O)ncnc43)O1)OC2 (centres undefined) | – | – | – | – | – | 53 | 0.14 | 12 | 180 | 44.5 | > 50000 | 58000 | 1100 | 700 | > 50 | – | – | –
Cc1cn([C@H]2C=C[C@@H](CO)O2)c(=O)[nH]c1=O [STAVUDINE] | – | – | – | – | – | – | – | – | – | – | 15000 | 56000 | 180 | 260 | – | – | – | 311
Nc1ncnc2c1ncn2C1CCC(COP2(=O)OCc3ccccc3O2)O1 (centres undefined) | 0.59 | – | – | – | – | 3096 | – | 36 | 774 | 17 | – | 93000 | 30 | 130 | > 50 | 2860 | – | –
OC[C@@H]1C=C[C@H](n2cnc3ncnc(O)c32)O1 | – | – | – | – | – | 20 | -0.89 | < 0.6 | < 0.6 | – | > 50000 | 87000 | 4300 | > 50000 | > 50 | – | – | –
COc1ccc2c(c1)COP(=O)(OC[C@@H]1C=C[C@H](n3cnc4c(N)ncnc43)O1)O2 (stereo in doubt; 10b (s)) | – | 12800 | – | 500 | 330 | 125 | 0.41 | – | – | – | – | 62000 | – | – | > 50 | – | – | –
Nc1ncnc2c1ncn2[C@H]1C=C[C@@H](COP2(=O)OCc3ccccc3O2)O1 (some centres undefined) | – | – | – | – | – | 1329 | 0.36 | 0.6 | 8.4 | 10.3 | 300 | 86000 | 65 | 350 | > 50 | – | – | –
COc1ccc2c(c1)COP(=O)(OCC1CCC(n3cnc4c(N)ncnc43)O1)O2 (centres undefined) | – | – | – | – | – | 1851 | 0.64 | 48 | 732 | 23.4 | – | 87000 | 47 | 160 | > 50 | 3900 | – | –
Cc1cc(C)c2c(c1)COP(=O)(OCC1CCC(n3cnc4c(N)ncnc43)O1)O2 (centres undefined) | – | – | – | – | – | 383 | 1.35 | 43.8 | 618 | 58.2 | 1140 | 10000 | 25 | 25 | > 50 | – | – | –
COc1ccc2c(c1)COP(=O)(OC[C@@H]1C=C[C@H](n3cnc4c(N)ncnc43)O1)O2 (stereo in doubt; 10b) | – | 1210 | 77000 | 80 | 65 | 962 | – | 0.66 | 8.4 | 14.5 | – | – | – | – | – | – | – | –
OCC1CCC(n2cnc3ncnc(O)c32)O1 (centres undefined) | – | – | – | – | – | 44 | -1.25 | 1.8 | 12 | – | > 50000 | 156000 | 3500 | 4000 | > 50 | – | – | –
